Data reported in article PMC7555381 (International Journal of Nanomedicine, 2020).

Legend:
[1] = tested on: Madin–Darby Canine Kidney (MDCK) cells; test: In vitro cytotoxicity; type: cell-based; details: 12 h
Summary of the method: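 MDCK cells seeded at 5×10³ cells/well in DMEM with 10% FBS and 1% penicillin/streptomycin, then held 24 h at 37°C. Treated with test formulations diluted in DMEM at 1, 10, 25, 50, 100, 250 and 500 µg/mL drug equivalent, with matching excipient-only controls, for 12 h. WST-8 was added for 2 h and absorbance read at 450 nm. Viability is expressed relative to untreated cells.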

In vitro drug release = type: physicochemical; details: 37°C, 100 rpm
Summary of the method: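 Drug release from the formulation and from free drug was tested in 900 mL of 0.1 N HCl (pH 1.2) or phosphate buffer (pH 6.8). USP apparatus I (basket) was run at 100 rpm and 37±0.2°C. Results are given as cumulative percentage released over time.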

[2] = tested on: CT26 (murine colon cancer) tumor; test: In vivo tumor growth inhibition in CT26 tumor-bearing mice; design: species or system BALB/c mice
Summary of the method: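 Female BALB/c mice, 6 weeks old, received 1×10⁶ CT26 cells in PBS in the right dorsal flank. At 70–100 mm³, mice were randomised to seven groups of 14: untreated; IV drug 3.3 or 10 mg/kg once biweekly; oral aqueous drug 10 mg/kg daily; oral formulation at 2.5, 10 or 20 mg/kg equivalent daily, for 21 days. Mice were fasted 4 h before and 2 h after dosing. Caliper volume (width²×length×0.52) was recorded every 3 days. Day-21 tumors were weighed and stained for CD31, PCNA and TUNEL.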

[3] = tested on: HCT116 (human colon cancer) tumor; test: In vivo tumor growth inhibition in HCT116 tumor-bearing mice; design: species or system BALB/c nude mice
Summary of the method: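 Female BALB/c nude mice, 6 weeks old, received 1×10⁷ HCT116 cells in PBS in the right dorsal flank. At 70–100 mm³, mice were randomised to the same seven arms: untreated; IV drug 3.3 or 10 mg/kg biweekly; oral aqueous drug 10 mg/kg daily; oral formulation at 2.5, 10 or 20 mg/kg daily, for 21 days. Mice were fasted 4 h before and 2 h after dosing. Caliper volume (width²×length×0.52) was recorded every 3 days, and tumors were weighed at day 21.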

[4] = CT26, once-biweekly IV 10 mg/kg OP, 21 days
[5] = HCT116 tumors, day 21, groups OP-IV (10), ODSF (10), ODSF (20)

O=C1[O][Pt]2([NH][C@@H]3CCCC[C@H]3[NH]2)[O]C1=O (relative stereo) [OP, cis-[(1R,2R)-1,2-cyclohexanediamine-N,N’] [oxalato(2)-O,O´] platinum]
Cell viability ([1]; 250 µg/mL): 74.8±6.82%
Cell viability ([1]; 500 µg/mL): 55.3±7.79%
Concentrations at which cytotoxicity was demonstrated [1]: higher than 100 µg/mL
Cumulative drug release (In vitro drug release; pH 1.2 (0.1 N HCl), at 60 min): exceeded 90%
Cumulative drug release (In vitro drug release; pH 6.8 phosphate buffer, at 120 min): exceeded 90%
Inhibition of tumor growth rate compared to the control group ([2]; CT26, once-biweekly IV 3.3 mg/kg OP, 21 days): 40.0%
Tumor suppression compared to the OP-S (10) group [2, 4]: 53.3%
Tumor suppression compared to the control group [2, 4]: 70.2%
Reduction of isolated tumor mass compared to the controls ([2]; CT26, once-biweekly IV 10 mg/kg OP, day 21): 71.7%
TUNEL-positive cells (apoptosis) compared to the controls ([2]; CT26 tumors, day 21, groups ODSF (10), ODSF (20), OP-IV (10)): significant increases in the number of TUNEL-positive cells
CD31-positive microvessels (immunohistochemistry) ([2]; CT26 tumors, day 21, groups OP-IV (3.3), OP-S (10), ODSF (10), ODSF (20)): greater numbers of microvessels
Numbers of PCNA-positive cells (proliferation) ([2]; CT26 tumors, day 21, groups OP-S, OP-IV (10), ODSF (10), ODSF (20), listed as OP-S): significantly higher
Reduction in tumor volume compared to controls ([3]; HCT116, once-biweekly IV 3.3 mg/kg OP): 33.5%
Numbers of CD31-positive microvessels compared to the control and OP-S (10) groups [3, 5]: marked reductions
Numbers of PCNA-positive proliferating cells compared to the control and OP-S (10) groups [3, 5]: marked reductions
TUNEL-positive apoptotic cells compared to the control and OP-S (10) groups [3, 5]: significantly greater numbers of TUNEL-positive apoptotic cells
